Assay results published in ChEMBL document CHEMBL3580642, “Cytotoxic Bryostatin Derivatives from the South China Sea Bryozoan Bugula neritina” (J Nat Prod, 2015).
The source made the active and inactive calls. No cut-off for these calls is given here.

Experiments:
K562 [1] = test: Cytotoxicity against human K562 cells assessed as reduction in cell viability incubated for 72 hrs by MTT method; type: functional, cell-based; settings: K562, 72 h
Procedure, shortened: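 Cells were grown in RPMI-1640 or DMEM with 10% FBS at 37 °C, humidified 5% CO2. Adherent cells attached for 12 h before dosing, and suspension cells were seeded at 1 × 10^5 cells/mL. […] MTT read-out used DMSO solubilisation and OD 490 nm. IC50 came from mean OD versus concentration curves.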

HeLa [2] = test: Cytotoxicity against human HeLa cells assessed as reduction in cell viability at 20 ug/ml incubated for 72 hrs by MTT method; type: functional, cell-based
Procedure, shortened: (§1)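 Cultures were kept in RPMI-1640 or DMEM with 10% FBS at 37 °C, 5% CO2. Adherent cells were dosed after 12 h attachment, and suspension cells were seeded at 1 × 10^5 cells/mL. Triplicate 72 h exposure was followed by MTT, DMSO solubilisation and OD 490 nm. Activity was scored at a concentration of 20 μg/mL.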

SGC-7901 = test: Cytotoxicity against human SGC7901 cells assessed as reduction in cell viability at 20 ug/ml incubated for 72 hrs by MTT method; type: functional, cell-based; procedure, shortened: as §1
U-937 [3] = test: Cytotoxicity against human U937 cells assessed as reduction in cell viability incubated for 72 hrs by MTT method; type: functional, cell-based; settings: U-937, 72 h
U-937 [4] = test: Cytotoxicity against human U937 cells assessed as reduction in cell viability at 20 ug/ml incubated for 72 hrs by MTT method; type: functional, cell-based; procedure, shortened: as §1
K562 [5] = test: Cytotoxicity against human K562 cells assessed as reduction in cell viability at 20 ug/ml incubated for 72 hrs by MTT method; type: functional, cell-based; procedure, shortened: as §1
HeLa [6] = test: Cytotoxicity against human HeLa cells assessed as reduction in cell viability incubated for 72 hrs by MTT method
[7] = Cytotoxicity against human SGC7901 cells assessed as reduction in cell viability incubated for 72 hrs by MTT method; settings: SGC-7901, 72 h

Compound	IC50 (K562 [1])	inhibition (HeLa [2])	inhibition (SGC-7901)	IC50 (U-937 [3])	inhibition (U-937 [4])	inhibition (K562 [5])	IC50 (HeLa [6])	IC50 [7]
CCCC(=O)O[C@H]1/C(=C/C(=O)OC)C[C@H]2C[C@H]([C@@H](C)O)OC(=O)C[C@H](O)C[C@@H]3C[C@H](OC(=O)C(C)(C)C)C(C)(C)[C@](O)(C[C@@H]4C/C(=C/C(=O)OC)C[C@H](/C=C/[C@H](C)[C@]1(O)O2)O4)O3	9.9 µM	inactive	inactive	7.7 µM	–	–	–	–
CCCC(=O)O[C@H]1/C(=C/C(=O)OC)C[C@H]2C[C@H]([C@@H](C)O)OC(=O)C[C@H](O)C[C@@H]3C[C@H](OC(=O)C(C)(C)C)C(C)(C)[C@](OC)(C[C@@H]4C/C(=C/C(=O)OC)C[C@H](/C=C/C(C)(C)[C@]1(O)O2)O4)O3	–	inactive	inactive	–	inactive	inactive	–	–
COc1cccc2c1C(=O)c1c(O)c3c(c(O)c1C2=O)C[C@@](O)(C(=O)CO)C[C@@H]3O[C@H]1C[C@H](N)[C@H](O)[C@H](C)O1 [DOXORUBICIN]	0.2 µM	–	–	–	–	–	0.1 µM	0.2 µM
CCCC(=O)O[C@H]1/C(=C/C(=O)OC)C[C@@H]2C[C@H]([C@@H](C)O)OC(=O)C[C@H](O)C[C@@H]3C[C@H](OC(=O)CC(C)C)C(C)(C)[C@](O)(C[C@@H]4C/C(=C/C(=O)OC)C[C@H](/C=C/C(C)(C)[C@]1(O)O2)O4)O3	–	inactive	inactive	–	inactive	inactive	–	–
